# Most compounds without a hit are left out; they make up all but 1.8% or so of the library.
# GalR3 antag – blocks the human galanin receptor 3; O60755; HEK293 GalR3-CNG cAMP membrane potential fluorescence; galR3 body fused to GalR1 C-terminus; inhibition, % at 3 µM; 0.44% of 360,000 active;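 active = inhibition above the screen-wide average plus 3 SD, cut at about 13% in these data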;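 also: forskolin and galanin both at EC90 stimulate the cells; cAMP rise reported by CNG channel membrane potential dye signal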
# Target sequence (O60755 1-299 limits assumed): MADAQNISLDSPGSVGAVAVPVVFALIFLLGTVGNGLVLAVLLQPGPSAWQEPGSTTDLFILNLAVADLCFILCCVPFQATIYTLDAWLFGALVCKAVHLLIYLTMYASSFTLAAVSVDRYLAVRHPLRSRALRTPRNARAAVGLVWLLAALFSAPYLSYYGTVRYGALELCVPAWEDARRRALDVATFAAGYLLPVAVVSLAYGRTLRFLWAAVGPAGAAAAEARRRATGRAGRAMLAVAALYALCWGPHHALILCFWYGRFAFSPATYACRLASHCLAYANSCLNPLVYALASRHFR
# NR1D1 modulator – Rev-erb alpha (human) modulation | 0.79% of 370,000 active | activity, % at 10 µM | Rev-erbα–FITC-DNA binding, fluorescence polarization, 90 min | P20393;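 active = activity above about 14%, limit read from the data; passing the limit was not always enough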
# PG9 Ab binder – PG9 antibody binding by small molecule; TR-FRET gp120-PG9 antibody binding; inhibition, % at 6.7 µM; 0.43% of 360,000 active; in the data active = inhibition above about 8.5%
# NR2E3 ag-1 – human photoreceptor-specific nuclear receptor agonism; AID 602229; 0.35% of 360,000 active; CHO-S Gal4-NCOR/VP16-NR2E3 two-hybrid, luciferase; inhibition of corepressor binding, % at 3.98 µM; Q9Y5X4;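 active = inhibition above the mean of all tested compounds plus 3 SD, cut at about 70% in these data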;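 also: higher means lower luciferase signal from less NR2E3 corepressor binding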
# NR2E3 ag-2 – activates human photoreceptor nuclear receptor NR2E3; Q9Y5X4; GST-NR2E3/biotin-RetCOR TR-FRET, 1536-well; inhibition of corepressor binding, % at 4.78 µM; 0.12% of 320,000 active; AID 2300;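 active = percent inhibition above the cutoff of mean plus 3 SD of all tested compounds, set per screening campaign, cut at about 20% in these data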
#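 Material: NR2E3–RetCOR corepressor complex / Amount: 1.35 nM GST-NR2E3 / Medium: Tris pH 7.5 / Compound: single nominal compound dose of 4.8 µM / Incubation: 5 h at 4 °C / Technique: TR-FRET, Eu(K)-anti-GST donor, streptavidin-D2 acceptor, ex 340, em 617/671 nm / Read-out basis: percent loss of FRET ratio relative to control wells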
# Rev-erbA confirm – confirmation of modulators of human Rev-erb alpha DNA binding | shares compounds with NR1D1 modulator | Rev-erb alpha FITC-DNA binding, fluorescence polarization, 90 min | activation, % at 25 µM | 61% of 3,000 active | AID 1259319;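 active = activation at or above a set limit, or at least 3 SD above the negative control mean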
# RORg counter – RORgamma DNA-binding activity, dose-response counter-screen; shares compounds with NR1D1 modulator; 8% of 910 active; IC50, µM; purified RORgamma protein-FITC-DNA binding, fluorescence polarization;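 active = Compounds whose fitted half-maximal concentration for disrupting protein-DNA binding is below 10 micromolar; the record names Rev-erb in its text, so the target is in doubt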
# Hits are given with their value; – = inactive; · = no result shown.
SMILES,GalR3 antag,NR1D1 modulator,PG9 Ab binder,NR2E3 ag-1,NR2E3 ag-2,Rev-erbA confirm,others
COC(=O)[C@]12C[C@H](CC(=O)NCc3cccc4ccccc34)C(=O)N(CCc3ccc(OC)c(OC)c3)C1=C[C@H](C(C)C)O[C@@H]2C1CC1,·,–,·,·,·,·,
O=C(COc1ccc(F)c(Cl)c1)N[C@H]1CCCN(CC2CC2)C1,·,–,·,·,·,·,
O=C(c1ccccc1F)N1CCOCC1,–,–,–,–,–,·,
C=CCNC(=O)NCC1CCN(Cc2ccc(OC)cc2)CC1,·,–,·,·,·,·,
CCOC(=O)/C(=C/C=C1\Sc2cc(OCC)c(OCC)cc2N1CC)C(C)=O,–,32,–,–,–,–,
CC(C)CCn1c(SCC(=O)NC2CC2)nc2cc(Cl)ccc2c1=O,–,20,–,–,–,–,
Cc1nc2ccc(C(=O)OCc3nnc(-c4ccc(Br)cc4)o3)cc2nc1C,–,23,–,–,–,19,
CC(C)Cn1c(=O)c(C(=O)Nc2ccccc2S(N)(=O)=O)c(O)c2ccccc21,–,55.6,–,–,–,28.7,
CC1(C)CC(=O)C2=C(C1)c1c(ccc3ccccc13)NC2c1ccc(C(=O)O)cc1 (stereo unspecified),–,–,–,–,–,·,
CCOc1cc(N2CCOCC2)c(OCC)cc1NC(=O)c1[nH]c(C)c(C(C)=O)c1C,–,–,–,–,–,·,
O=C1C[C@@H](O)[C@H](O)c2cccc(O)c21,·,–,·,·,·,·,
Cc1cccc(CCNC(=O)Cn2ncc3c2-c2cc(C)ccc2OC3)c1,·,–,·,·,·,·,
O=C(Nc1cccc(C(F)(F)F)c1)c1cc2c(=O)c3ccccc3oc2nc1C(F)(F)F,–,25,–,–,–,19,
COc1ccc(N2CCN(C(=O)c3ccc(Cn4c(=S)[nH]c5ccc(N6CCOCC6)cc5c4=O)cc3)CC2)cc1,–,41.6,–,–,–,–,
COc1ccc(Oc2c(Cl)cnn(CC(=O)C(c3ccccc3)c3ccccc3)c2=O)cc1,·,78,·,·,·,57,RORg counter=–
N#Cc1c2ncn(CC(=O)c3ccc(Br)cc3)c(=O)c2c2n1CCC2,–,17,–,–,–,–,
COc1ccc(-n2nc(C(=O)NCC(=O)N3CCN(c4cccc(Cl)c4)CC3)c3ccccc3c2=O)c(OC)c1,–,31,–,–,–,–,
O=S1(=O)c2c(NCc3ccco3)cccc2Oc2ccccc2CN1Cc1cn(Cc2ccc(Cl)cc2)nn1,·,–,·,·,·,·,
Cc1cc(C)nc(NS(=O)(=O)c2ccc(N/C=C/C(=O)c3ccc(Cl)c(Cl)c3)cc2)n1,–,32,–,–,–,19,
COc1ccc(NC(=O)C2CCN(c3cc(-c4ccccc4)nc4ncnn34)CC2)cc1OC,–,–,–,–,–,·,
c1ccc(Nc2nc(-c3ccncc3)nc3ccccc23)cc1,–,30,–,–,–,23,
Cc1cc(N2CCN(C(=O)Oc3ccc(C(F)(F)F)cc3)CC2)c2ccccc2n1,·,–,·,·,·,·,
Nc1nc(Cl)cc(NCCc2ccc(O)cc2)n1,–,–,–,–,–,·,
O=c1[nH]cnc2cc(-c3ccc(Br)cc3)sc12,–,25.9,–,–,–,–,
Cc1oc2c(C)c3oc(=O)c4c(c3cc2c1C)CCC4,–,46,–,–,·,–,
SMILES,GalR3 antag,NR1D1 modulator,PG9 Ab binder,NR2E3 ag-1,NR2E3 ag-2,Rev-erbA confirm,others
C=CCN(CC#Cc1ccc(C)cc1)Cc1ccc(OC)cc1OC,·,–,·,·,·,·,
C=CCN1C(=O)[C@@H](CC(=O)NCCCC)[C@]2(C(=O)OCC)CCCCC/C=C/12,·,–,·,·,·,·,
Cc1ccccc1NC(=O)c1c(C)[nH]c(=S)c(C#N)c1-c1ccc(Cl)cc1,–,–,–,–,–,·,
Cc1cccc(NC(=O)c2ccc3c(Cl)c4c(nc3c2)CCCC4)n1,–,23.8,–,–,–,–,
CCCCCCSc1ccc(-c2nc3ccc(C)cn3c2NCCCC)cc1OC,–,16.1,–,–,·,–,
Cc1cc(OC(C)C(=O)NCc2ccccn2)c2c(C)c(Cc3ccccc3)c(=O)oc2c1 (stereo unspecified),–,86.3,–,–,–,142.0,RORg counter=–
CCc1ccc(NC(=O)CCc2nc3sc4c(c3c(=O)[nH]2)CCCC4)cc1,–,19,–,–,–,–,
CCc1nc2ccccc2c(C(=O)OCC(=O)C(C)(C)C)c1C,–,–,–,–,–,·,
CC(C)C[C@@H]1COc2cc(Br)ccc2S(=O)(=O)N1Cc1cn(CC2CCCCC2)nn1,·,–,·,·,·,·,
Cc1ccc(OCC(=O)NNC(=O)C2CCN(c3nc(C)cc(C)n3)CC2)cc1,–,23,–,–,–,–,
CC(=O)c1cc(NC(=O)c2ccc(C)cc2)c(=O)oc1/C=C/N(C)C,–,30.7,–,–,–,–,
COc1cc(OC)c2c(O)c3c(=O)cc(C)oc3c(-c3c(OC)cc4cc5c(c(O)c4c3O)C(=O)CC(C)(O)O5)c2c1 (stereo unspecified),·,–,·,·,·,·,
COc1cc(/C=C/c2noc(-c3ccccc3O)n2)cc(OC)c1OC,–,51,–,–,–,25,
Nc1cccc(N2C(=O)c3cccc4c(N)ccc(c34)C2=O)c1,–,80,–,–,–,64,RORg counter=–
CCCCOCCCNC(=O)C[C@H]1C[C@@]2(C(=O)OC)C(=C[C@H](COCc3ccccc3)O[C@@H]2C)N(CCc2ccc(OC)c(OC)c2)C1=O,·,–,·,·,·,·,
CC(C)(C)OC(=O)NCCc1ccccc1/C=C/S(=O)(=O)NC1CCCC1,·,–,·,·,·,·,
Cc1[nH]c2ccccc2c1/C=C/c1cc[n+](C)cc1,–,250.8,–,–,·,172.3,RORg counter=–
COc1cc(/C=C/C(=O)c2ccccc2)cc(OC)c1OC,·,–,·,·,·,·,
COc1ccc(NC(=O)c2cccs2)cn1,–,–,–,–,–,·,
Cc1cc(C)c2nc(SCC(=O)Nc3cc(C)on3)c(C)cc2c1,–,–,–,–,–,·,
CCOC(=O)Cn1c(=NC(=O)c2nc3ccccc3s2)sc2cc(S(N)(=O)=O)ccc21,–,48,–,–,–,29,
CC(=O)c1ccc(NC(=O)COC(=O)c2ccccc2Sc2ccccc2C#N)cc1,–,55,–,–,–,31,RORg counter=–
COc1ccc(C(=O)NCCNc2nc3cc(C)cc(C)c3cc2C#N)nc1,–,23,–,·,·,45,RORg counter=–
CCNc1ccc2noc3c2c1C(=O)c1ccccc1-3,–,48.7,–,–,–,57.2,RORg counter=–
CC(C)(C=O)Cc1cc(C(C)(C)C)c(O)c(C(C)(C)C)c1,·,21,–,–,–,19,
COC(=O)c1c(C(=O)c2ccc(Br)cc2)n(C)c2ccccc12,–,18,–,–,–,21,

# Screening data from PubChem.
